This is an account of results in ChEMBL document CHEMBL3867451, “Phenolic Metabolites of Dalea ornata Affect Both Survival and Motility of the Human Pathogenic Hookworm Ancylostoma ceylanicum” (J Nat Prod, 2016).

Series [1] in a line: Effect on Syrian hamster splenocytes proliferation assessed as stimulation index by BrdU-incorporation based colorimetric analysis. Format: ADME, cell-based, Mesocricetus auratus. The settings on record: splenocyte. Put shortly:
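Hamster spleens dissociated through strainers, red cells lysed, cells washed in RPMI. Plated in triplicate at 10⁵ cells per well with several doses of compound. 1% DMSO served as negative control, concanavalin A as positive control. Proliferation read by colorimetric BrdU incorporation. Index is mean OD450 of compound wells divided by mean OD450 of medium plus 1% DMSO wells, with 1 meaning no effect.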

For series [2], the system named is Ancylostoma ceylanicum. The series is described as follows: Anthelmintic activity against Ancylostoma ceylanicum isolated from infected Syrian hamster feces assessed as survival rate at 25 ug/ml measured on day 4 relative to control. Format: functional. Conditions: 96 h.
Series [3] concerns Ancylostoma ceylanicum. The series is described as follows: Anthelmintic activity against Ancylostoma ceylanicum isolated from infected Syrian hamster feces assessed as survival rate at 25 ug/ml measured on day 2 relative to control. Conditions: 48 h. Format: functional.
Series [4] has as its system Ancylostoma ceylanicum. Kind of series: Anthelmintic activity against Ancylostoma ceylanicum isolated from infected Syrian hamster feces assessed as survival rate at 25 ug/ml measured on day 3 relative to control. Format: functional. The settings on record: 72 h.
Series [5] relates to Ancylostoma ceylanicum. Kind of series: Anthelmintic activity against Ancylostoma ceylanicum isolated from infected Syrian hamster feces assessed as survival rate at 25 ug/ml measured on day 1 relative to control. Format: functional. Conditions: 24 h.
Series [6] relates to Ancylostoma ceylanicum. The series is described as follows: Anthelmintic activity against Ancylostoma ceylanicum isolated from infected Syrian hamster feces assessed as survival rate at 25 ug/ml measured on day 5 (reference value: >95%). Conditions: 120 h. Format: functional.
Series [7] concerns Ancylostoma ceylanicum. The series is described as follows: Anthelmintic activity against Ancylostoma ceylanicum isolated from infected Syrian hamster feces assessed as mortality at 10 ug/ml measured on day 3 relative to control. Conditions: 72 h. Format: functional.
Series [8] deals with Ancylostoma ceylanicum. The series is described as follows: Anthelmintic activity against Ancylostoma ceylanicum isolated from infected Syrian hamster feces assessed as motility at 25 ug/ml measured on day 5. Format: functional. Put shortly:
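Adult worms from hamster intestine washed in RPMI with fungizone (25 μg/mL) and 20× pen/strep, held overnight at 37 °C, 5% CO2 in that medium plus 50% FBS. Compound added from DMSO stock to 1% DMSO final; 1% DMSO negative control. Motility scored on a 0–3 scale, worms stimulated by microscope light and heat and gentle manipulation.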

Series [9] in a line: Toxicity in po dosed rat. Format: organism-based. Conditions: in vivo.

Broadly, the mortality is the percentage killed. As usually defined, the LD50 is the dose at which mortality reaches 50%. A high value points to lower toxicity.

Turning to `CC(C)=CCc1c(O)ccc2c1O[C@H](c1ccc(O)cc1O)CC2=O`, the Ratio in series [1] fell in the range of 0.8 to 1. Also, the survival at 25 µg/mL in series [2] turned out to be 80%; in series [3] it was 100%; in series [4], 90%; in [5], 100%; in series [6], 80%.
With `COc1cc2c(cc1OC)[C@]1(O)C(=O)c3ccc4c(c3O[C@@H]1CO2)C=CC(C)(C)O4` [TEPHROSIN], the Ratio in series [1] fell in the range of 0.8 to 1. The survival at 25 µg/mL in series [2] worked out at 0%; in series [3] it was 3%; in series [4], 0%; in series [5] it was 77%; in [6] it was 0%. Also, in [7], the mortality at 10 µg/mL came out at 100%.
For `C=CC(C)(C)c1cc([C@@H]2CC(=O)c3c(O)cc(O)c(CC=C(C)C)c3O2)c(O)cc1O`, in series [1], the Ratio lay in the range of 0.8 to 1. The survival at 25 µg/mL in [2], in [3], in [4], in series [5] and in [6] was 100% throughout.
Consider `COc1cc2c(cc1OC)[C@@H]1C(=O)c3ccc4c(c3O[C@@H]1CO2)C=CC(C)(C)O4` [DEGUELIN], for which the Ratio in series [1] was 0.8 to 1. In addition, the survival at 25 µg/mL in series [2] amounted to 0%; in series [3] it was 50%; in [4], 40%; in series [5] it was 100%; in series [6], 0%.
In the case of `CC(C)=CCc1c(O)c(O)cc2c1O[C@H](c1ccc(O)cc1)CC2=O`, in series [1], the Ratio came out at 0.8. The survival at 25 µg/mL in series [2] was 83%; in series [3], 97%; in series [4], 90%; in series [5] it was 100%; in [6], 83%.
`Oc1ccc2c(c1)OC[C@@H]1c3cc4c(cc3O[C@H]21)OCO4` [(+)-MAACKIAIN]: in [1], the Ratio is listed as 1. In addition, the survival at 25 µg/mL in series [2] worked out at 80%; in [3], 93%; in [4] it was 83%; in series [5], 100%; in [6], 73%. For the same compound, in series [8], the Activity is 80%.
The compound `C=C(C)[C@H]1Cc2c(ccc3c2O[C@@H]2COc4cc(OC)c(OC)cc4[C@@H]2C3=O)O1` [ROTENONE] displayed a median lethal dose (LD50) in series [9] of 132 to 1500 mg/kg.
On to `C=CC(C)(C)c1cc([C@@H]2CC(=O)c3ccc(O)c(CC=C(C)C)c3O2)c(O)cc1O`, for which the Ratio in [1] lay within 0.8 to 1. Besides, the survival at 25 µg/mL is 97% in series [2]; 100% in [3]; 100% in [4]; 100% in series [5]; 90% in series [6].
`COc1ccc2c(c1)O[C@@H]1c3ccc(O)cc3OC[C@H]21`: in series [1], the Ratio lay in the range of 0.8 to 1. The survival at 25 µg/mL in [2], in [3], in [4], in [5] and in series [6] was 100% throughout.
For `CC(C)=CCc1c(O)cc(O)c2c1O[C@H](c1ccc(O)cc1O)CC2=O` [LEACHIANONE G], in series [1], the Ratio lay within 0.8 to 1. Further, the survival at 25 µg/mL in series [2] was determined as 93%; in series [3] it was 97%; in series [4], 93%; in series [5], 100%; in series [6] it was 87%.
`CC(C)=CCC/C(C)=C/Cc1c(O)ccc2c1O[C@H](c1ccc(O)cc1O)CC2=O`: in [1], the Ratio lay within 0.8 to 1. Further, the survival at 25 µg/mL in series [2] was determined as 100%; in series [3], 100%; in series [4], 100%; in series [5] it was 100%; in series [6], 93%.
